Only some compounds are listed: those with a hit (about 3% of all), similar ones and a draw of the others.
rRNA inh HTS: inhibits bacterial ribosomal RNA function over humanized ribosomes. E. coli WT GFP vs humanized-ribosome RFP mutants, fluorescence, 24 h; stronger effect = lower value; DMSO median 0, no signal -100. GFP signal change (wild-type ribosome), % (concentration not given with the values). 350,000 tested, 1.6% active. AID 720706;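 active = significant combined selectivity score with lowered wild-type GFP, culture density cut under 30%, mutant RFP and density less affected; inactive = any of these conditions unmet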
PGC1a acetyl inh: PGC1a acetylation modulation, inhibitor mode; U2OS PGC1a acetylation, AlphaScreen anti-acetyl-lysine; with virally co-expressed GCN5 acetyltransferase; inhibition, % at 15.6 µM; 350,000 tested, 0.17% active; AID 651687;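 active = every replicate shows inhibition of at least 40%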
S100A4 inh HTS: blocks human S100A4 binding to myosin IIA peptide; S100A4/TAMRA-MyoIIA peptide fluorescence polarization; 360,000 tested, 0.14% active; inhibition, % at 10.7 µM; AID 652163;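 active = mean inhibition of at least 70% across replicates, with every replicate also reaching that level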
Target sequence (P26447 whole entry, looked up): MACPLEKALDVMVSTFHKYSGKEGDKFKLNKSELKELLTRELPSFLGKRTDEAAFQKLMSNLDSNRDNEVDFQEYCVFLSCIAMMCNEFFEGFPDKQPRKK
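System – human S100A4 monomer protein, biochemical binding assay · Buffer or medium – Calcium-containing HEPES buffer, pH 7.2 · Timing – 5 min between mix addition and reading · Also added – TAMRA-labelled myosin IIA heavy-chain peptide probe, 5 nM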
Cneo AK release: causes C. neoformans cell lysis; adenylate kinase release luminescence, 4 h; normalised: neutral wells 0, clomiphene wells 100; lysis activity, % at 15 µM; 360,000 tested, 0.2% active;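 active = mean lysis activity across replicates of at least 80%, whatever share of replicates individually reach that level; inactive = mean lysis activity below 80%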
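Assay system: log-phase C. neoformans yeast / Quantity: yeast cell density of 5 × 10^6 cells/mL / Medium: fresh YPD growth medium / Compound: single dose / Timing: static 4 h at 37 °C with compound, 1 h detection / Measured by: adenylate kinase release luminescence / Read-out: lysis from increased AK signal / Benchmarks: Clomiphene as positive lysis control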
C2C12 statin: suppressors of simvastatin-induced myotoxicity in C2C12 myotubes | ATP luminescence, 48 h; scaled: DMSO 0, geranylgeraniol control 100 | rescue of ATP level, % at 7.49 µM | AID 602340 | 330,000 tested, 0.78% active;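 active = mean ATP rescue above about 67%, or every replicate alone reaching that limit, limit read from the data, passing the limit was not always enough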;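 note: myotubes were challenged with 10 µM simvastatin during compound exposure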
SIRT5 inh: inhibitors of human sirtuin-5 desuccinylase; Purified SirT5, succinyl-peptide AMC, trypsin-coupled fluorescence; 330,000 tested, 1.1% active; Q9NXA8; inhibition, % at 15 µM; AID 652115; in the data active = inhibition above about 15%
Target sequence (Q9NXA8 whole entry, looked up): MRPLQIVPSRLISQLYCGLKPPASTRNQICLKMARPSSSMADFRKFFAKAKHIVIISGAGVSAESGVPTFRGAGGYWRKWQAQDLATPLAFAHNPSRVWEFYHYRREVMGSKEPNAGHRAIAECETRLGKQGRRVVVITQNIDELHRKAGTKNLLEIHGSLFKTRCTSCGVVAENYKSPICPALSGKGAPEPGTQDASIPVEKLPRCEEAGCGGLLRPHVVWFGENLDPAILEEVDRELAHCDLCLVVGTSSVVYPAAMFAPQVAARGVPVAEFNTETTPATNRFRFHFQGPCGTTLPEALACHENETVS
Large screens that a line does not name were inactive.

C[C@H](CO)N1C[C@H](C)[C@@H](CN(C)C(=O)Nc2cc(F)ccc2F)Oc2cc(-c3ccc(C#N)cc3)ccc2S1(=O)=O	none
O=C(NCC[C@H]1CC[C@@H](NS(=O)(=O)c2ccccc2)[C@H](CO)O1)c1ccccc1F	none
COc1ccc(CN(C)C[C@@H]2Oc3ccc(NS(C)(=O)=O)cc3CC(=O)N([C@H](C)CO)C[C@H]2C)cc1	Cneo AK release 97
COCC(=O)N1[C@H](CO)[C@@H](c2ccc(-c3cccc(F)c3)cc2)[C@@H]1C#N	none
C[C@@H]1CN([C@@H](C)CO)C(=O)c2cc(C#CC3CCCCC3)cnc2O[C@H]1CN(C)Cc1cncnc1	none
O=C(c1cccc(F)c1)N1CCCCN2[C@H](CO)[C@H](c3ccc(-c4cccnc4)cc3)[C@@H]2C1	none (no result: C2C12 statin)
CC(=O)NC[C@@H]1[C@@H](c2ccc(-c3ccccc3F)cc2)[C@@H](CO)N1CCC(F)(F)F	SIRT5 inh 25 (no result: PGC1a acetyl inh, Cneo AK release, C2C12 statin)
COCC#Cc1ccc2c(c1)O[C@H](CN(C)S(=O)(=O)c1ccc(F)cc1)[C@H](C)CN([C@@H](C)CO)S2(=O)=O	none
S=c1[nH]nc(-c2cc(-c3ccccc3)n[nH]2)n1/N=C/c1ccccc1	rRNA inh HTS -15
C[C@H](CO)N1C[C@H](C)[C@@H](CN(C)Cc2ccc(C(F)(F)F)cc2)Oc2ccc(NC(=O)c3ccncc3)cc2CC1=O	none
CN(C)CCCNC(=O)C[C@@H]1CC[C@H]2[C@@H](COc3ccc(NS(C)(=O)=O)cc3C(=O)N2C)O1	none
COC(=O)c1c(C(C)=O)c(C)n(C)c1C	SIRT5 inh 16.1 (no result: PGC1a acetyl inh, Cneo AK release, C2C12 statin)
COc1ccc2cc(-c3[nH]ncc3CN3CCCC3c3nonc3C)ccc2c1 (stereo not drawn)	rRNA inh HTS -23.1
CC(C)CNC(=S)N1CCC(C(=O)c2ccc(F)cc2)CC1	none
Cc1cccc2nc(-c3cccnc3)c(Nc3ccccc3)n12	rRNA inh HTS -36
C[C@@H]1CN([C@@H](C)CO)C(=O)c2cc(-c3cccc(F)c3)cnc2O[C@H]1CN(C)C	SIRT5 inh 20
NCCCn1c(C(=O)c2cc(Cl)c(N)c(Cl)c2)c2ccccc2[n+]1[O-]	SIRT5 inh 40 (no result: PGC1a acetyl inh)
c1ccc(-c2cc(-c3nnc4n3N=C(c3ccc5ccccc5c3)CS4)[nH]n2)cc1	C2C12 statin 80 (no result: rRNA inh HTS, S100A4 inh HTS, SIRT5 inh)
C[C@@H]1CN([C@@H](C)CO)C(=O)Cc2cc(NC(=O)CCN3CCOCC3)ccc2O[C@@H]1CN(C)Cc1ccncc1	SIRT5 inh 16
CN(C)C(=O)[C@H]1[C@H](CO)[C@H]2Cn3c(ccc(-c4ccccc4F)c3=O)[C@@H]1N2C(=O)c1ccccc1	none (no result: PGC1a acetyl inh)
Cc1ccc(S(=O)(=O)N(C)C[C@H]2Oc3ccc(NS(=O)(=O)c4ccc(Cl)cc4)cc3CC(=O)N([C@H](C)CO)C[C@H]2C)cc1	none
CNC(=O)C[C@H]1CC[C@@H]2[C@H](COc3ccc(NC(=O)Nc4cc(C)cc(C)c4)cc3C(=O)N2C)O1	none
Cc1ccc(NC(=O)COC(=O)c2ccccc2Cl)cc1S(=O)(=O)N(C)C	rRNA inh HTS -34 (no result: Cneo AK release, C2C12 statin)
Nc1nonc1-n1nnc(C(=O)N/N=C/c2cccc(Cl)c2)c1-c1cccs1	rRNA inh HTS -17, C2C12 statin 72
CN(C)c1ccc2nc3ccc(=[N+](C)C)cc-3sc2c1	rRNA inh HTS -53.2 (no result: PGC1a acetyl inh, Cneo AK release, C2C12 statin)
C[C@]12CCCC(=O)N1CCc1c2[nH]c2ccccc12	none (no result: rRNA inh HTS, C2C12 statin)
COc1ccc(C(=O)C2CCCN(Cc3cn[nH]c3-c3ccccc3)C2)cc1OC (stereo not drawn)	SIRT5 inh 28.7
C[C@@H](NC(=O)C[C@@H]1CC[C@@H](NC(=O)Cc2ccccn2)[C@@H](CO)O1)c1ccccc1	none
Cc1noc(C)c1CSCC(=O)Nc1ccccc1N1CCCC1	SIRT5 inh 16
CC(C)c1cn(CC[C@H]2CC[C@H](NC(=O)C3CCC3)[C@@H](CO)O2)nn1	none
CCOC(=O)N1CCN(S(=O)(=O)c2ccc(C(=O)Nc3sc4c(c3C(=O)OC)CCN(C)C4)cc2)CC1	rRNA inh HTS -15 (no result: PGC1a acetyl inh)
C=CCN=C(NC#N)SCc1ccccc1	none (no result: rRNA inh HTS, S100A4 inh HTS, SIRT5 inh)
O=C(CCC(=O)N1CCN(c2ccccc2F)CC1)N1CCN(c2ccc(F)cc2)CC1	none

From PubChem BioAssay
